We go through twelve compounds from ChEMBL document CHEMBL4373637, “Synthesis of bicyclic 1,4-thiazepines as novel anti-Trypanosoma brucei brucei agents” (Medchemcomm, 2019).

For series [1], the system named is Nippostrongylus brasiliensis. The experiment in a line: Antiparasitic activity against Nippostrongylus brasiliensis L4 assessed as parasite death at 20 uM relative to control. Format: functional.
Series [2] has as its target T1, Thioredoxin glutathione reductase (Echinococcus granulosus) (UniProt Q869D7).
T1 sequence (whole entry): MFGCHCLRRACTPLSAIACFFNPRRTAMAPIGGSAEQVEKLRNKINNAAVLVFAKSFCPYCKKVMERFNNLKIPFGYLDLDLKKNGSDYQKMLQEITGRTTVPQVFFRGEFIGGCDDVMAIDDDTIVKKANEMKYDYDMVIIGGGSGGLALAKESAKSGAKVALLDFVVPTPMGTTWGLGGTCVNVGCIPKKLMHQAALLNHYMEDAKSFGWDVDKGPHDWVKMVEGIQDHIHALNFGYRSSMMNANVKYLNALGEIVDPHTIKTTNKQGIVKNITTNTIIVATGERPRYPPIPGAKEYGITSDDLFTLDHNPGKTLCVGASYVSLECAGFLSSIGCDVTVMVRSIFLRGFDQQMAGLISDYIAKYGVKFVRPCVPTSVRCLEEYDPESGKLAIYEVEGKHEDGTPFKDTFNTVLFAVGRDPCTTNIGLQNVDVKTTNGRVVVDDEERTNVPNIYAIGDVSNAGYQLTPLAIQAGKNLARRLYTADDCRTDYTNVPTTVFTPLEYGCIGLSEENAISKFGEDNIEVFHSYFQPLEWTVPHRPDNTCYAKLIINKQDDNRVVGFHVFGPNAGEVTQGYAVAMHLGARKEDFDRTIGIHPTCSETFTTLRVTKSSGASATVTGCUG
The experiment in a line: Inhibition of wild type recombinant Echinococcus granulosus TGR at 50 uM preincubated for NADPH followed by compound addition and measured after 3 mins by spectrophotometric analysis relative to control. The gist of the method: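 Recombinant wild-type E. granulosus TGR (1 nM) in 50 mM phosphate, 1 mM EDTA, pH 7, with 100 µM NADPH. Enzyme was preincubated for 3 min with NADPH and inhibitor at 50 µM (from a 100 mM DMSO stock). The reaction was started with 5 mM DTNB, and TNB formation was followed at 412 nm for 3 min. Runs were in duplicate, with controls lacking enzyme and lacking inhibitor.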

The next series concerns Caenorhabditis elegans. The experiment in a line: Antiparasitic activity against Caenorhabditis elegans assessed as inhibition of parasite motility at 100 uM after 17.5 hrs by motility assay relative to control. Format: functional. The gist of the method:
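About 80 synchronized L4 worms per well in K buffer with 0.015% BSA. Motility was first recorded for 30 min to set 100%. Compound was then added at 100 µM in 1% DMSO, and motility was tracked automatically for 17.5 h. Mean motility at the final time was compared with 1% DMSO control wells. Eight replicates.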

The test system of series [3] is Trypanosoma brucei brucei. The experiment in a line: Antitrypanosomal activity against Trypanosoma brucei brucei 427 assessed as parasite death at 30 uM after 24 hrs by PI-staining based flow cytometry analysis relative to control. Format: functional. Put shortly:
(§1)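 Bloodstream-form T. b. brucei strain 427 grown in HMI-9 with 10% FBS at 37 °C and 5% CO2. Exponential-phase parasites were seeded at 5 x 10⁵/mL and given compound from DMSO stocks, alongside 1% DMSO and nifurtimox control wells. After 24 h, aliquots were diluted into PBS with 1% glucose (pH 7.4) and propidium iodide and counted by flow cytometry (ex 488 nm). Viability (%) = 100 × cells treated / cells in DMSO control.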
(In general: In flow cytometry, cells or beads pass a laser one at a time.)

In series [4] the test system is Trypanosoma brucei brucei. Briefly: Antitrypanosomal activity against Trypanosoma brucei brucei 427 assessed as parasite death at 5 uM after 24 hrs by PI-staining based flow cytometry analysis relative to control. Format: functional. The gist of the method: as §1
Series [5] concerns Trypanosoma brucei brucei. The experiment in a line: Antitrypanosomal activity against Trypanosoma brucei brucei 427 assessed as parasite death after 24 hrs by PI-staining based flow cytometry analysis. The following applies: Trypanosoma brucei, 427, 24 h. Format: functional, organism-based. The gist of the method: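 Bloodstream-form T. b. brucei 427, cell line 449, carrying a redox biosensor, grown in HMI-9 with 10% FBS at 37 °C and 5% CO2. Exponential-phase cells at 5 x 10^5/mL were exposed to compound for 24 h; the control was 1% DMSO. Cells were then diluted into PBS with 1% glucose (pH 7.4) and propidium iodide, and analysed by flow cytometry (ex 488 nm). Viability was expressed as % of DMSO-control cell number.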

The subject of the next series is J774. Briefly: Cytotoxicity against mouse J774 cells assessed as reduction in cell viability after 24 hrs by WST-1 assay. The following applies: J774, 24 h. Format: cell-based. Put shortly:
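Mouse J774 macrophages grown in DMEM with 10% FCS at 37 °C and 5% CO2. Viability was read with WST-1 at 6 concentrations, in triplicate, and expressed relative to the DMSO-treated control.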
(Tetrazolium dyes change colour on reduction, which living cells bring about.)

The nature of series [6]: Selectivity index, ratio of EC50 for mouse J774 cells to EC50 for antitrypanosomal activity against Trypanosoma brucei brucei 427. Format: toxicity. The conditions noted are these: read-out: Ratio EC50.

For the compound `CCOC(=O)C1=C(C(=O)OCC)C2CSC(CS1)N2Cc1ccc(F)cc1` (stereo not drawn), the Activity in series [1] worked out at 47.6%; in series [3], 99.4%; in series [4], 12.7%. The inhibition in series [2] stood at 41%. The inhibition at 100 µM with Caenorhabditis elegans amounted to 26%. Further, the EC50 in series [5] was 17.8 µM; in the series on J774 it was 64.4 µM. Besides, in series [6], the selectivity ratio stood at 3.6.

For the compound `CC1CS(=O)(=O)CCN1/N=C/c1ccc([N+](=O)[O-])o1` (stereo not drawn) [NIFURTIMOX], the EC50 with J774 is 150 µM. The selectivity ratio in series [6] was found to be 10.

With `CCCSc1ccc2[nH]c(NC(=O)OC)nc2c1` [ALBENDAZOLE], the Activity in series [1] is recorded as 100%.

Turning to `COC(=O)C1=C(C(=O)c2ccc(Cl)cc2)C2CSC(CS1)N2CCO` (stereo not drawn), the figures for the Activity in series [1], in series [3] and in series [4] were 20.6%, 3.6% and 1.8%, respectively. Further, the inhibition in series [2] was found to be 0%. Further, the inhibition at 100 µM in the series on Caenorhabditis elegans was 18%.

Consider `O=C(OCc1c(-c2ccccc2)no[n+]1[O-])C1=C(C(=O)c2ccc(Cl)cc2)C2CSC(CS1)N2Cc1ccccc1` (stereo not drawn), for which the inhibition in series [2] turned out to be 0%. Moreover, the results for the Activity in series [3] and in series [4] were 97.7% and 89.4%, respectively. Further, the 50% effective concentration (EC50) was 2.5 µM in series [5] and 3.1 µM with J774. The selectivity ratio in series [6] came to 1.2.

In the case of `CCOC(=O)C1=C(C(=O)OCC)C2CSC(CS1)N2CCCC(=O)OCc1c(-c2ccccc2)no[n+]1[O-]` (stereo not drawn), the inhibition in series [2] worked out at 0%. In addition, the inhibition at 100 µM in the series on Caenorhabditis elegans came to 22%. Also, the Activity in series [3] came out at 97.8%; in series [4], 60.4%. The half-maximal effective concentration (EC50) in series [5] is 2.8 µM; in the series on J774, above 200 µM. Moreover, the selectivity ratio in series [6] was above 71.

Consider `O=C(OCc1c(-c2ccccc2)no[n+]1[O-])C1=C(C(=O)OCc2c(-c3ccccc3)no[n+]2[O-])C2CSC(CS1)N2Cc1ccccc1` (stereo not drawn), for which the figures for the Activity in series [3] and in series [4] were 23.3% and 12.2%, respectively.

As to `CCOC(=O)C1=C(C(=O)OCC)C2CSC(CS1)N2Cc1ccc(Cl)cc1` (stereo not drawn), the Activity in series [1] stood at 17.1%; in series [3] it was 97.3%; in series [4] it was 2.4%. Also, the inhibition in series [2] worked out at 0%. Also, the inhibition at 100 µM in the series with Caenorhabditis elegans was found to be 37%. Also, the EC50 in series [5] is 8 µM; in the series on J774, above 200 µM. The selectivity ratio in series [6] is above 25.

`CCOC(=O)C1=C(C(=O)OCC)C2CSC(CS1)N2Cc1ccc(OC)cc1` (stereo not drawn): the results for the Activity in series [1], in series [3] and in series [4] were 13.8%, 97.7% and 3%, respectively. Besides, the inhibition in series [2] turned out to be 36%. For the same compound, the inhibition at 100 µM with Caenorhabditis elegans came to 50%. In addition, the 50% effective concentration (EC50) is 18 µM in series [5] and above 200 µM with J774. For the same compound, the selectivity ratio in series [6] was above 11.

On to `COC(=O)C1=C(C(=O)c2ccc(Cl)cc2)C2CSC(CS1)N2Cc1ccccc1` (stereo not drawn), for which the Activity in series [1] stood at 20.5%; in series [3] it was 57.5%; in series [4], 3.4%. Also, in series [2], the inhibition was 0%. In the series on Caenorhabditis elegans, the inhibition at 100 µM was found to be 51%.

For the compound `CCOC(=O)C1=C(C(=O)OCC)C2CSC(CS1)N2Cc1ccccc1` (stereo not drawn), the Activity in series [1] is on record as 5.9%; in series [3], 98.8%; in series [4], 3.5%. For the same compound, in series [2], the inhibition was 0%. Besides, the inhibition at 100 µM in the series with Caenorhabditis elegans is 20%. The half-maximal effective concentration (EC50) in series [5] worked out at 18.9 µM; with J774 it was 200 µM. Besides, the selectivity ratio in series [6] is 10.

Turning to `COC(=O)C1=C(C(=O)c2ccc(Cl)cc2)C2CSC(CS1)N2Cc1ccc(OC)cc1` (stereo not drawn), the Activity amounted to 27.6% in series [1], 95.9% in series [3] and 0% in series [4]. In addition, the inhibition in series [2] came to 29%. Moreover, the inhibition at 100 µM with Caenorhabditis elegans is 3%. Moreover, the EC50 is 16.4 µM in series [5] and 9.7 µM in the series on J774. The selectivity ratio in series [6] came out at 0.6.

As a reminder, the inhibition is how much of the control response was suppressed. As a reminder, the EC50 is the concentration needed to bring the measured effect to its halfway point.
